# Mot1-301 SUMO: inhibitors of SUMOylation pathway: yeast Mot1-301 growth rescue; S. cerevisiae Mot1-301 growth rescue, ATP luminescence, 38.5C; percent above DMSO median, 100 means doubled; growth rescue, % at 18.8 µM; 1% of 320,000 active; AID 2716;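 active = every valid replicate shows activation above 250% relative to neutral control wells; inactive = the rest, any valid replicate at or below 250%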;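 also: OY570 slx delta 5 strain wells were the positive control but not used for scaling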
# VIM-2 inhibitor: inhibitors of Pseudomonas aeruginosa VIM-2 metallo-beta-lactamase; purified VIM-2, nitrocefin hydrolysis, epi-absorbance fluorescence; inhibition, % at 5.6 µM; 0.89% of 290,000 active; AID 1527;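 active = inhibition above the mean of all tested compounds plus 3 SD, cutoff set per screening run, cut at about 7.5% in these data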;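 also: red hydrolysis product quenches plate fluorescence so inhibitors raise well fluorescence; 0% = enzyme with DMSO and 100% = DMSO without enzyme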
# NALP1 yeast inh: inhibitors of NALP1 inflammasome in yeast; S. cerevisiae NALP1/ASC/caspase-1 growth, X-gal OD620, 72 h; inhibition, % at 10 µM; 0.61% of 280,000 active; in the data active = inhibition mostly above about 24%, no sharp cut-off; inactive = mostly below about 32%
# NALP3 yeast inh: inhibitors of NALP3 inflammasome in yeast. Yeast reconstituted NLRP3/ASC/caspase-1, beta-gal luminescence, 24 h. inhibition, % at 10 µM. 0.39% of 330,000 active;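 active = inhibition of 50% or more; inactive = inhibition below 50%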;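 also: plate controls were induced DMSO wells for no effect and uninduced yeast grown without galactose for full effect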
# IMP-1 inh: blocks Pseudomonas aeruginosa IMP-1 metallo-beta-lactamase | purified IMP-1, nitrocefin hydrolysis, epi-absorbance fluorescence | inhibition, % at 5.6 µM | 0.45% of 290,000 active;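 active = inhibition above the mean plus 3 SD of all compounds in the same screening run, cut at about 4.5% in these data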;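 also: 0% = IMP-1 with DMSO and 100% = DMSO wells lacking enzyme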
#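 Material – recombinant IMP-1 enzyme, purified · Amount – IMP-1 0.2 nM before substrate addition · Medium – HEPES buffer pH 7.1 with ZnSO4 and Brij 35 · Timing – 25 °C, 15 min preincubation, 25 min reaction · Measured by – plate fluorescence quenching by hydrolysis product, ex 480/em 530 nm · Read-out – percent enzyme inhibition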
# PolyA inh: yeast polyadenylation inhibition; S. cerevisiae SKY197-pL101 polyadenylation reporter, beta-gal luminescence; efflux-impaired pdr1/pdr3 knockout yeast; score 100 = 6 SD above DMSO; activity score, % at 12 µM; 0.02% of 300,000 active;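 active = lowest replicate activity score at least 50, where 100 means six control SD above control mean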;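 also: yeast exposed to compound for 9 h at 30 °C; higher score means more reporter readthrough which indicates perturbed polyadenylation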
# Active calls of the source: *; . = no result given. This is a sample that favours compounds with a hit; in the whole collection about 2.9% have one here.
SMILES,Mot1-301 SUMO,VIM-2 inhibitor,NALP1 yeast inh,NALP3 yeast inh,IMP-1 inh,PolyA inh
COc1ccc(CN2CCCCCC2)cc1Br,388,0,13,18,-2,-7
CC1CCCCC12NC(=O)N(CC(=O)N1CCN(C(=O)c3cccs3)CC1)C2=O (stereo not drawn),.,.,.,18,.,.
CCCN1CCN(CCCNC(=O)Cn2nc(-c3ccc(C)cc3)ccc2=O)CC1,11,0,34,11,6.3*,2
COc1cc(/C=N/NS(=O)(=O)c2ccc(C)cc2)ccc1OCc1cccc(C(=O)O)c1,733*,1,-2,8,-1,-5
Cc1ccc(CNC(=O)Cc2ccc(Br)cc2)cc1,14,-3,3,13,-2,16
C=CCc1ccc(OCCOCCN(C)C)c(OC)c1,70,0,3,15,-4,-14
COc1cc(C)c(Cl)cc1S(=O)(=O)NC1CC(C)(C)NC(C)(C)C1,-3,-2,3,-1,-2,14
COCCC(=O)N1CCC(C(=O)Nc2ccc(Oc3ccccc3)nc2)CC1,1,0,12,7,-2,-6
COC(=O)c1sccc1NC(=O)C1CC2CCC1C2 (stereo not drawn),4,-4,12,15,48*,-36
COC(=O)c1cc(=O)n(Cc2ccc(OC)c(OC)c2)c(=Nc2ccc(F)cc2)s1,6,-2,40*,29,-1,7
O=C(O)c1ccc(NC(=O)c2cccc(NC(=O)c3cccs3)c2)cc1,11,-4,36*,14,-3,-7
COc1cc(-c2nnc(SCc3cc(=O)oc4cc(O)c(O)cc34)o2)cc(OC)c1OC,-17,2,45*,5,-7,5
COc1ccccc1-c1nnc(SCC(=O)NC2CCCCC2)n1N,-2,.,.,22,.,.
COc1c(OC)c(O)c2c(=O)c(O)c(-c3ccccc3)oc2c1OC,-4,3,-5,17,1,-13
Cc1sc2nc(CSCC(=O)Nc3ccccc3C#N)[nH]c(=O)c2c1C,2,-1,7,14,0,4
CCOC(=O)C1=C(C)Nc2nnnn2C1c1c[nH]c2ccccc12 (stereo not drawn),127,-2,46*,-7,0,10
S=c1[nH]cc(-c2ccccc2)n1-c1ccccc1,9,-2,-8,9,-2,-2
CC1(C)CC(=O)C(C2C3=C(CC(C)(C)CC3=O)Oc3c(Br)cc(Br)cc32)=C(O)C1 (stereo not drawn),7,0,-25,6,0,-25
COc1ccc(OC)c(NC(=O)C2C3CCC(C3=C(C)C)C2C(=O)O)c1 (stereo not drawn),93,8.8*,20,3,-1,3
O=C(COc1ccc2c3c(c(=O)oc2c1)CCC3)N1CCN(c2ccccc2)CC1,5,11*,17,1,-3,17
CCSc1ncnc2sc3c(c12)CCC3,406,-3,3,8,-2,-14
OCCN1CCN(c2ncnc3ccc(Br)cc23)CC1,.,0,32*,19,-3,1
Cc1cc(C)cc(NC(=O)CSc2nc(=O)n3cc(C)ccc3n2)c1,11,.,.,1,.,2
CC(OC(=O)CCOc1ccccc1)C(=O)NC1CC1 (stereo not drawn),-1,.,.,8,.,8
Cc1cc(Cl)ccc1NC(=O)C1COc2ccccc2O1 (stereo not drawn),-3,6,15,18,-1,-18
SMILES,Mot1-301 SUMO,VIM-2 inhibitor,NALP1 yeast inh,NALP3 yeast inh,IMP-1 inh,PolyA inh
O=C1CSC(=S)N1/N=C/c1ccc(C(F)(F)F)cc1,6,-3,-5,12,3,-23
COC(=O)c1scc(C)c1N/N=C(\C)c1ccc(F)cc1,10,-2,42*,6,-3,-2
CCOC(=O)N1CCN(CC(O)COc2ccccc2C(C)CC)CC1 (stereo not drawn),790,-1,26*,18,-2,-26
CCN1CCN(c2cc(C)c3cc(NC(=O)c4ccccc4F)ccc3n2)CC1,.,3,37*,.,2,.
O=C(O)C1CCN(c2nc(-c3ccccc3)c3cc(Br)ccc3n2)CC1,3,-1,21,14,4,-9
Cc1ccc(-c2nn(C)c(=O)c3ccccc23)cc1CN1CCCCC1,0,9.2*,1,9,-4,13
Nc1ccccc1SCC(=O)Nc1ccc2c(c1)OCCO2,34,-1,-6,26,0,2
CCOc1ccc(S(=O)(=O)NCCC(=O)OCC(=O)c2ccc(NC(C)=O)cc2)cc1,2,.,.,6,.,19
O=C(Nc1ccc(F)cc1F)C1CCN(c2ncnc3c2sc2cccc(F)c23)CC1,7,3,9,5,-2,11
c1coc(C2Nc3ccccc3C3OCCC23)c1 (stereo not drawn),-15,-5,14,19,-1,-12
Cc1[nH]c2ccccc2c1NC(=O)CN1CCN(C(=O)c2ccco2)CC1,-10,-3,42*,7,-4,-6
N/C(Cn1cncn1)=N\NC(=O)C(=O)Nc1ccc(Cl)cc1Cl,78,-2,-38,21,-2,-8
O=C(NCCCn1ccnc1)C(=O)NCC(c1cccnc1)N1CCN(c2ccc(F)cc2)CC1 (stereo not drawn),4,-1,17,5,-3,5
C/C(=N/NC(=O)CN(c1ccccc1)S(=O)(=O)c1ccccc1)c1ccccc1O,-1,-1,5,5,1,-12
Cn1c(=O)c2c(ncn2CC(=O)N(Cc2ccccc2)c2ccccn2)n(C)c1=O,299*,-1,10,8,0,21
CCOc1ccccc1NC(=O)c1c(NC(=O)CCC(=O)O)sc2c1CCCCC2,.,-3,-3,3,-3,.
C=CCN1C(=O)/C(=C\c2cccc(OC(=O)c3ccco3)c2)SC1=S,4,-1,2,22,0,-22
COc1ccc(OC)c(NS(=O)(=O)c2ccc(NC(C)=O)cc2)c1,273*,-3,4,7,1,14
Cc1cc(C)c2nc(N(CCCN(C)C)C(=O)c3ccc4c(c3)CCCC4)sc2c1,-39,.,.,45,.,-5
O=S(=O)(c1ccc(F)cc1)c1snnc1-c1ccccc1,214,-2,6,.,-4,-12
CCCCCCC(=O)N(O)C1CC(=O)N(Cc2ccccc2)C1=O (stereo not drawn),14,-3,47*,13,-3,.
Cc1sc(NC(=O)c2ccco2)c(C(c2cccnc2)N2CCN(c3ccc(F)cc3)CC2)c1C (stereo not drawn),29,-1,33,4,-2,-7
CN(C)c1ccc(/C=C(\NC(=O)c2ccccc2)C(=O)NCCCn2ccnc2)cc1,-3,-2,8,4,5.4*,1
CCN1CCN(C(=O)CCCn2c(C)c3cnn(-c4ccccc4)c(=O)c3c2C)CC1,332*,-3,12,4,-2,0

# Screening data as filed in PubChem BioAssay.
